Measurements as given in ChEMBL document CHEMBL1145336, “1-aryl-3-(4-pyridine-2-ylpiperazin-1-yl)propan-1-one oximes as potent dopamine D4 receptor agonists for the treatment of erectile dysfunction” (J Med Chem, 2006).

Key:
Type in all cases: functional, cell-based
D(2) dopamine receptor [1] = biological target: T1, D(2) dopamine receptor (Homo sapiens, UniProt P14416); experiment: Agonist activity at human recombinant D2 receptor expressed in HEK293 cells by FLIPR assay
Procedure, shortened: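 Calcium flux (FLIPR) in HEK-293 cells coexpressing recombinant human D2L with chimeric Gqo5. Efficacy is the maximal response relative to 10 µM dopamine (100%). EC50 is the concentration giving half-maximal stimulation. Values are means (SEM, n ≥ 3).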

D(2) dopamine receptor [2] = biological target: T1, D(2) dopamine receptor; experiment: Antagonist activity at human recombinant D2 receptor expressed in HEK293 cells by FLIPR assay
D(4) dopamine receptor = biological target: T2, D(4) dopamine receptor (Homo sapiens, UniProt P21917); experiment: Activity at human recombinant D4.4 receptor expressed in HEK293 cells by FLIPR assay
T2 sequence (P21917 whole entry): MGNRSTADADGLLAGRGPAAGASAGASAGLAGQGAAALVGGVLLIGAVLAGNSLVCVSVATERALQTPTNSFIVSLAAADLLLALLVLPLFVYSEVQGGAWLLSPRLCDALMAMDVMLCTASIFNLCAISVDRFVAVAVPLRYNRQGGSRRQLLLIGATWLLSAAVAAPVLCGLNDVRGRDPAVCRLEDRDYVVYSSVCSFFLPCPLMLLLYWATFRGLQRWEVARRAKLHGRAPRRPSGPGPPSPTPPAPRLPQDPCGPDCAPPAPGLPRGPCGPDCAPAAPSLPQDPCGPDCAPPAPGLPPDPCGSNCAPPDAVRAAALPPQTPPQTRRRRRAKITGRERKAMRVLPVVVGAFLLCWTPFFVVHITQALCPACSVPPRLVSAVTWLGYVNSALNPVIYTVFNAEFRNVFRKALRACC

T1 sequence (P14416 whole entry): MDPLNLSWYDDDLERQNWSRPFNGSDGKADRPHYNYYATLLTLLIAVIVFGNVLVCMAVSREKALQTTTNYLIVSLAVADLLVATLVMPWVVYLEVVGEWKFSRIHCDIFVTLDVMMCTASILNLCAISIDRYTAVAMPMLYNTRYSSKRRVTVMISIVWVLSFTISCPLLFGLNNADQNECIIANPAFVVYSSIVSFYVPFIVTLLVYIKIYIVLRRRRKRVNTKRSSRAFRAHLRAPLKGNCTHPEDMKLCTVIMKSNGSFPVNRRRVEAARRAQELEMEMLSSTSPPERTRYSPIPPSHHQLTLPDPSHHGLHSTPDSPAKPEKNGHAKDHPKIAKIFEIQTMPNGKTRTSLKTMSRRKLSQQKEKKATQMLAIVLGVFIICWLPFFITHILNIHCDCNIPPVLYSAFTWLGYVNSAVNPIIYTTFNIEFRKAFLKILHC

SMILES	EC50 (D(2) dopamine receptor [1]) [µM]	IC50 (D(2) dopamine receptor [2]) [µM]	EC50 (D(4) dopamine receptor) [µM]
CO/N=C(/CCN1CCN(c2ccccn2)CC1)c1ccc(C)c(C)c1	> 10	> 10	0.091
CCO/N=C(\CCN1CCN(c2ncccc2C#N)CC1)c1ccccc1	> 10	> 10	0.139
CO/N=C(\CCN1CCN(c2ccccn2)CC1)c1ccc(Cl)c(C)c1	> 10	> 10	0.135
O/N=C(\CCCN1CCN(c2ccccn2)CC1)c1ccc(F)cc1	> 10	> 10	0.0095
O/N=C(\CCN1CCN(c2ncccn2)CC1)c1ccccc1	> 10	> 10	0.0392
CO/N=C(\CCN1CCN(c2ccccn2)CC1)c1cc(C)cc(C)c1	> 10	> 10	0.175
O/N=C(/CCN1CCN(c2ccccn2)CC1)c1ccccc1	> 10	> 10	0.0217
CO/N=C(\CCN1CCN(c2ccccn2)CC1)c1ccccc1Cl	> 10	> 10	0.0423
CO/N=C(/CCN1CCN(c2ccccn2)CC1)c1ccc(Cl)cc1Cl	> 10	> 10	0.296
O/N=C(\CCN1CCN(c2nccs2)CC1)c1ccccc1	> 10	> 10	0.0495
CO/N=C(/CCN1CCN(c2ccccn2)CC1)c1ccc(Br)cc1	> 10	> 10	0.082
CCO/N=C(\CCN1CCN(c2ccccc2C#N)CC1)c1ccccc1	> 10	> 10	0.0487
Cc1ccc(O)c(/C(CCN2CCN(c3ccccn3)CC2)=N/O)c1	> 10	> 10	0.0192
CO/N=C(/CCN1CCN(c2ccccn2)CC1)c1ccccc1C	> 10	> 10	0.0401
CO/N=C(/CCN1CCN(c2ccccn2)CC1)c1cccc(Cl)c1	> 10	> 10	0.113
CCO/N=C(\CCN1CCN(c2cccc(OC)c2)CC1)c1ccccc1	> 10	> 10	2.68
O/N=C(\CCN1CCN(c2ccccn2)CC1)c1ccc(Cl)cc1	> 10	> 10	0.475

SMILES	EC50 (D(2) dopamine receptor [1]) [µM]	IC50 (D(2) dopamine receptor [2]) [µM]	EC50 (D(4) dopamine receptor) [µM]
Cc1ccccc1/C(CCN1CCN(c2ccccn2)CC1)=N\O	> 10	> 10	0.0203
CC(C)O/N=C(\CCN1CCN(c2ccccn2)CC1)c1ccccc1	> 10	> 10	0.164
N#Cc1cccc(/C(CCN2CCN(c3ccccn3)CC2)=N/O)c1	> 10	> 10	0.0131
O/N=C(\CCN1CCN(c2ccccn2)CC1)c1cccc(Cl)c1	> 10	> 10	0.0119
COC(CN1CCN(c2ccccn2)CC1)/C(=N\O)c1cccc(C)c1 (centres undefined)	> 10	> 10	0.0345
N#Cc1cccnc1N1CCN(CC/C(=N/O)c2ccccc2)CC1	> 10	> 10	0.02
O/N=C(/CN1CCN(c2ccccn2)CC1)c1ccc(F)cc1	> 10	> 10	> 10
CO/N=C(\CCN1CCN(c2ccccn2)CC1)c1cccc(C#N)c1	> 10	> 10	0.0637
O/N=C(\CCN1CCN(c2ccccn2)CC1)c1cc(F)cc(F)c1	> 10	> 10	0.0194
CCO/N=C(\CCN1CCN(c2ccccc2)CC1)c1ccccc1	> 10	> 10	0.109
Cc1ccccc1/C(CCN1CCN(c2ccccn2)CC1)=N/O	> 10	> 10	0.0042
O/N=C(\CCN1CCN(c2ccccn2)CC1)c1cccc(F)c1	> 10	> 10	0.0171
CO/N=C(/CCN1CCN(c2ccccn2)CC1)c1ccc(F)c(Cl)c1	> 10	> 10	0.095
CO/N=C(\CCN1CCN(c2ccccc2OC(C)C)CC1)c1ccc(F)cc1	> 10	> 10	0.594
CO/N=C(/c1cccnc1)C(O)CN1CCN(c2ccccn2)CC1 (centres undefined)	> 10	> 10	0.123
Cc1cc(C)cc(/C(CCN2CCN(c3ccccn3)CC2)=N/O)c1	> 10	> 10	0.0458
CO/N=C(/CCN1CCN(c2ccccn2)CC1)c1ccccc1	> 10	> 10	0.0241

Further lines, results first:

EC50 (D(2) dopamine receptor [1]) [µM]	IC50 (D(2) dopamine receptor [2]) [µM]	EC50 (D(4) dopamine receptor) [µM]	SMILES
> 10	> 10	0.018	N#Cc1cccnc1N1CCN(CC/C(=N\O)c2ccccc2)CC1
> 10	> 10	0.0089	O/N=C(\CCN1CCN(c2ccccn2)CC1)c1ccc(F)cc1F
> 10	> 10	0.0747	CO/N=C(/CCN1CCN(c2ccccn2)CC1)c1cc(C)cc(C)c1
> 10	> 10	0.024	O/N=C(\CCN1CCN(c2ccccn2)CC1)c1ccccc1Cl
> 10	> 10	0.0448	Cc1cccc(/C(=N\O)C(O)CN2CCN(c3ccccn3)CC2)c1 (centres undefined)
> 10	> 10	0.35	C=CCO/N=C(\CCN1CCN(c2ccccn2)CC1)c1ccccc1
> 10	> 10	0.249	CO/N=C(\CCN1CCN(c2ccccn2)CC1)c1ccc(Cl)cc1Cl
> 10	> 10	0.601	CO/N=C(/CCN1CCN(c2ccccc2OC(C)C)CC1)c1ccc(F)cc1
> 10	> 10	0.606	CO/N=C(\CCN1CCCC(c2ccccn2)C1)c1ccc(Cl)cc1 (centres undefined)
> 10	> 10	0.099	CO/N=C(/CCN1CCN(c2ccccn2)CC1C)c1ccc(Cl)cc1 (centres undefined)
> 10	> 10	4.29	CO/N=C(/CN1CCN(c2ccccn2)CC1)c1ccc(F)cc1
> 10	> 10	5.37	COC(CN1CCN(c2ccccn2)CC1)/C(=N/O)c1cccc(C)c1 (centres undefined)
> 10	> 10	0.0572	CO/N=C(/CCN1CCN(c2ccccn2)CC1)c1ccccc1Cl
> 10	> 10	0.0417	CO/N=C(\CCCN1CCN(c2ccccn2)CC1)c1ccc(F)cc1
> 10	> 10	0.025	O/N=C(/CCN1CCN(c2ccccn2)CC1)c1ccccc1Cl
> 10	> 10	0.0566	CO/N=C(/CCN1CCN(c2ccccn2)CC1)c1ccc(Cl)cc1
> 10	> 10	0.0175	O/N=C(/CCN1CCN(c2ccccn2)CC1)c1cc(F)cc(F)c1
> 10	> 10	0.183	CO/N=C(\CCN1CCN(c2ccccn2)CC1)c1ccc(Br)cc1
> 10	> 10	3.21	CO/N=C(/c1ccc(Cl)cc1)C(COC(C)C)CN1CCN(c2ccccn2)CC1 (centres undefined)
